Test results taken from article PMC3510669 (Journal of immunology (Baltimore, Md. : 1950), 2010).

Test system: naïve CD4^+ T cells
Test: pMHCII tetramer-based cell enrichment of spleen and lymph node cells
Parameters: species or system mouse
Conditions: B6 mice; for fold smaller than the 2W:I-A^b-specific naïve population: spleen and lymph nodes (3K: spleen and lymph nodes or thymus), Fig. 3B, C, 4D; for size of naïve CD4+ T cell population specific for peptide:I-A^b: spleen and lymph nodes, mean, Fig. 4D, 6D
How it was run: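 Spleen and lymph node cells from individual naïve B6 mice were enriched with peptide:I-A^b tetramers. Tetramer-binding CD4⁺ T cells were counted as total cells per mouse, and group means were taken across individual mice.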

Sequence | fold smaller than the 2W:I-A^b-specific naïve population [fold] | size of naïve CD4+ T cell population specific for peptide:I-A^b [cells]
EARGALANWAVDSA [1R] | 3 | 108 ± 36
EAGGALANGAVDSA [2G] | 6 | 62 ± 13
EAGGALANWAVDSA [1G] | 3 | 127 ± 39
